The source made the active and inactive calls.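 Rule for the calls, unless noted: active = viability at or under a set limit in both replicates, limit being median viability minus 3 SD (cut at about 48% in these data, passing the limit was not always enough); inconclusive = at or under the limit in just one replicate; inactive = at or above the limit in both replicates.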

Assay [1] in a line: reducers of endogenous Her2 protein level, primary screen, SKBR3 breast tumor cells, AlphaScreen, ATP viability (AID 461;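 active = Her2 level under about 52% in both replicate screens, with viability over 70% of control, limit read from the data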;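 for Her2 level: lower value means less Her2 protein in the cells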;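 for viability: percent of carrier control wells set as 100% viability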). Particulars: 18-24 h, measured here: SKBR3 viability, ATP luminescence, at 10 µM. (In general: Bead proximity is the source of the signal in Alpha formats.)
The target in assay [2] is Receptor tyrosine-protein kinase erbB-2 (Homo sapiens) (UniProt P04626). Described as above. The conditions noted are these: 18-24 h, at 10 µM, stronger effect = lower value.
Chain of Receptor tyrosine-protein kinase erbB-2 (Homo sapiens) (P04626 whole entry, looked up): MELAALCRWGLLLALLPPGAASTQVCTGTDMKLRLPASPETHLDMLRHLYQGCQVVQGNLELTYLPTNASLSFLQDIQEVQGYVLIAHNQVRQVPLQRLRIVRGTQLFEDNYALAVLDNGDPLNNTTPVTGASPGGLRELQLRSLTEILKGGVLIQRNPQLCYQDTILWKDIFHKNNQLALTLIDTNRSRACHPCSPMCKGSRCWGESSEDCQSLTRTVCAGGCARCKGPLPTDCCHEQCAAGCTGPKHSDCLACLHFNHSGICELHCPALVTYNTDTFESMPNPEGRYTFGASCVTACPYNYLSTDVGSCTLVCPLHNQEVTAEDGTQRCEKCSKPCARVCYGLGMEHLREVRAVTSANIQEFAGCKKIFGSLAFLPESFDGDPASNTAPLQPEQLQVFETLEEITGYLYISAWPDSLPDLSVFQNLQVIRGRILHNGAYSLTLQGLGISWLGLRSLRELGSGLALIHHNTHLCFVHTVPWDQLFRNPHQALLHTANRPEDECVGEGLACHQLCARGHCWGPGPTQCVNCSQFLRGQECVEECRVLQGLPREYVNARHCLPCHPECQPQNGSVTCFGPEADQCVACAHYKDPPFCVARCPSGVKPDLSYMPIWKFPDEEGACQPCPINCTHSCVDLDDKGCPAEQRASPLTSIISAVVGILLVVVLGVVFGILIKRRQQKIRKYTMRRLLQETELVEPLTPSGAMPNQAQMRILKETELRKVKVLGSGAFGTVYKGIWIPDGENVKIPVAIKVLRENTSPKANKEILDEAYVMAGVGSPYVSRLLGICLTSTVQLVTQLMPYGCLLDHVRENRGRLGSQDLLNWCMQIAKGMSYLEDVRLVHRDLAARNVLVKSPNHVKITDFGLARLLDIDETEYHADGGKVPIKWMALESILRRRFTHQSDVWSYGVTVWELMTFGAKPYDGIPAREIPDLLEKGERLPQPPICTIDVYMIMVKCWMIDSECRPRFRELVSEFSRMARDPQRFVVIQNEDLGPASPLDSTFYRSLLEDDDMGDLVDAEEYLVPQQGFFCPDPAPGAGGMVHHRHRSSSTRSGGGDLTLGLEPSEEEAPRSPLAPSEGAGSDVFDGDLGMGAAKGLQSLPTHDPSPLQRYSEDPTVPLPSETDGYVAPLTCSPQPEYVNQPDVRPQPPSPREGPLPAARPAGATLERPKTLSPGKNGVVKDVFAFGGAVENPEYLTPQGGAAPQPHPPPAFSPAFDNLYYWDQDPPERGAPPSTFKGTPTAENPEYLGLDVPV
A short description of assay [3]: SK-BR-3 cell growth inhibitors, pilot screen, 24 h, human (AID 572;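 active = viability at or below 10% of carrier control in both of two separate runs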;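 note: compound exposure lasted between 18 and 24 h rather than exactly 24 h; 100% = carrier-treated control wells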). The conditions noted are these: SK-BR-3 viability, CellTiter-Glo luminescence, at 10 µM, stronger effect = lower value.
Assay [4] in a line: HUVEC growth inhibition – cell-based, human, primary screen (AID 575;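 active = viability at or below 30% in both replicate assays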;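 note: 100% = median of untreated cell wells with 0.1% DMSO on each plate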). Particulars: HUVEC proliferation, CellTiter-Glo luminescence, 72 h; at 10 µM; stronger effect = lower value. The procedure, abridged: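 Timing: 72 h treatment at 37 °C; material: HUVEC primary cells; technique: CellTiter-Glo luminescence measuring cellular ATP; controls: vehicle and MePR control wells; measure: percent of median DMSO-control luminescence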

The nature of assay [5]: growth inhibitors of H69AR lung tumor, primary screen, human, duplicate replicates (AID 580).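 Note: 100% = mean luminescence of untreated wells and 0% = no signal.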 The conditions noted are these: H69AR lung tumor cells viability, ATP luminescence, 72 h; at 10 µM; stronger effect = lower value.
The nature of assay [6]: reversal of MRP1-mediated doxorubicin resistance, pilot screen, H69AR cells, doxorubicin co-treatment (AID 601;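 active = viability loss from added drug above about 55%, and viability with drug at most 40%, in both replicates, limit read from the data, passing the limit was not always enough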). The conditions noted are these: CellTiter-Glo, 72 h, at 10 µM; for differential viability (reversal): stronger effect = higher value. (In ATP-based viability assays light output follows the ATP content of the culture.)
A short description of assay [7]: 384-well plate pilot, post-Golgi transport modulator project, inhibition of yeast transport mutant growth (AID 636; in the data active = inhibition above about 31%). The conditions noted are these: absorbance 615 nm, about 18 h, stronger effect = higher value.
Assay [8] is described as follows: growth suppression of yeast trafficking mutant, preliminary HTS, modulators of trafficking downstream of Golgi apparatus project, 1536-format plate, OD 615 nm (AID 637; in the data active = inhibition above about 30%). Particulars: yeast transport mutant growth, absorbance 615 nm, 18 h; stronger effect = higher value.
[9] abbreviates: H69AR cells + 2 uM doxorubicin, measured here: viability with 2 uM doxorubicin, stronger effect = lower value.
Where [10] appears, read: H69AR cells, compound alone cytotoxicity.

Take `Fc1cccc2sc(N3CCOCC3)nc12`: the viability is 93.5% in assay [1]; 93.5% (inactive) in assay [3]; 83.9% (inactive) in assay [4]; 96.8% (inactive) in assay [5]; 81.4% in assay [6] (setting [9]); 96.8% in assay [6] (setting [10]). In addition, in assay [2], the Her2 level is 80.5% (inactive). Moreover, the differential viability (reversal) in assay [6] (H69AR cells + 2 uM doxorubicin) was 15.4% (inactive). Moreover, the inhibition is -4.87% (inactive) in assay [7] and 5.17% (inactive) in assay [8].

Regarding `C=CCC(NCc1ccco1)c1ccc(OC)cc1OC` (stereo not given), the viability is 96% in assay [1]; 96% (inactive) in assay [3]; 99.1% (inactive) in assay [4]; 93% (inactive) in assay [5]; 85.3% in assay [6] (setting [9]); 93% in assay [6] (setting [10]). Besides, the Her2 level in assay [2] is 98.5% (inactive). Besides, the differential viability (reversal) in assay [6] (H69AR cells + 2 uM doxorubicin) was 7.67% (inactive). The inhibition in assay [7] was -4.08% (inactive); in assay [8], 0.36% (inactive).

With `CC(=O)c1cccc(NC(=O)N2CCCc3ccccc32)c1`, the viability is 105% in assay [1]; 105% (inactive) in assay [3]; 95% (inactive) in assay [4]; 93.6% (inactive) in assay [5]; 90.7% in assay [6] (setting [9]); 93.6% in assay [6] (setting [10]). Besides, the Her2 level in assay [2] is 104% (inactive). Moreover, the differential viability (reversal) in assay [6] (H69AR cells + 2 uM doxorubicin) was 2.88% (inactive). In addition, the inhibition was -3.73% (inactive) in assay [7] and 3.93% (inactive) in assay [8].

For the compound `COc1ccc(N2C(=O)CC(NC3CC3)C2=O)cc1` (stereo not given), the viability was 100% in assay [1]; 100% (inactive) in assay [3]; 94.7% (inactive) in assay [4]; 91.2% (inactive) in assay [5]; 90.5% in assay [6] (setting [9]); 91.2% in assay [6] (setting [10]). For the same compound, the Her2 level in assay [2] is 89.5% (inactive). The differential viability (reversal) in assay [6] (H69AR cells + 2 uM doxorubicin) is 0.64% (inactive). In addition, the values for the inhibition in assay [7] and in assay [8] were -3.82% (inactive) and -6% (inactive), respectively.

As to `CCC(C)NC(=O)C1CCCN(S(=O)(=O)c2ccc(-n3cnnn3)cc2)C1` (stereo not given), the viability in assay [1] was 109%; in assay [3] it was 109% (inactive); in assay [4], 104% (inactive); in assay [5], 103% (inactive); in assay [6] (setting [9]), 88.6%; in assay [6] (setting [10]), 103%. Besides, in assay [2], the Her2 level is 104% (inactive). Further, the differential viability (reversal) in assay [6] (H69AR cells + 2 uM doxorubicin) was 14.5% (inactive). For the same compound, the inhibition in assay [7] is -2.97% (inactive); in assay [8], -10% (inactive).

`CCN(c1cccc(C(F)(F)F)c1)S(=O)(=O)c1ccc2c(c1)CCN2C(=O)C1CC1`: the viability in assay [1] is 99%; in assay [3], 99% (inactive); in assay [4], 65.8% (inactive); in assay [5], 82.5% (inactive); in assay [6] (setting [9]), 82.9%; in assay [6] (setting [10]), 82.5%. Also, in assay [2], the Her2 level is 120% (inactive). In addition, the differential viability (reversal) in assay [6] (H69AR cells + 2 uM doxorubicin) is -0.405% (inactive). Further, the inhibition in assay [7] is -3.42% (inactive); in assay [8], -1% (inactive).

Turning to `O=C(Nc1cccc(C(=O)N2CCOCC2)c1)c1cccnc1`, the viability in assay [1] was 99.5%; in assay [3], 99.5% (inactive); in assay [4], 91% (inactive); in assay [5], 91.2% (inactive); in assay [6] (setting [9]), 100%; in assay [6] (setting [10]) it was 91.2%. Also, in assay [2], the Her2 level was 118% (inactive). Besides, in assay [6] (H69AR cells + 2 uM doxorubicin), the differential viability (reversal) was -9.23% (inactive). Besides, the inhibition in assay [7] is -6.18% (inactive); in assay [8] it was -3.11% (inactive).

As for `C/C(=N\O)C(C)/[N+]([O-])=C/c1nc(C)c(C)n1O` (stereo not given), the viability in assay [1] is 95.5%; in assay [3], 95.5% (inactive); in assay [4] it was 97% (inactive); in assay [5], 92.8% (inactive); in assay [6] (setting [9]), 102%; in assay [6] (setting [10]), 92.8%. The Her2 level in assay [2] was 109% (inactive). For the same compound, in assay [6] (H69AR cells + 2 uM doxorubicin), the differential viability (reversal) is -8.95% (inactive). Moreover, the inhibition in assay [7] is -0.27% (inactive); in assay [8] it was 0.48% (inactive).

Regarding `Cc1ccc(NS(=O)(=O)c2cn(C)cn2)cc1`, the viability is 95% in assay [1]; 95% (inactive) in assay [3]; 100% (inactive) in assay [4]; 92.7% (inactive) in assay [5]; 86.8% in assay [6] (setting [9]); 92.7% in assay [6] (setting [10]). Moreover, the Her2 level in assay [2] was 88% (inactive). Moreover, in assay [6] (H69AR cells + 2 uM doxorubicin), the differential viability (reversal) was 5.86% (inactive). Also, the inhibition is -2.63% (inactive) in assay [7] and 2.36% (inactive) in assay [8].

`COc1ccc(-n2c(Cc3cccn3C)nnc2SCC(=O)NCC2CCCO2)cc1` (stereo not given): the viability was 100% in assay [1]; 100% (inactive) in assay [3]; 93.9% (inactive) in assay [4]; 100% (inactive) in assay [5]; 92.3% in assay [6] (setting [9]); 100% in assay [6] (setting [10]). Also, in assay [2], the Her2 level is 107% (inactive). The differential viability (reversal) in assay [6] (H69AR cells + 2 uM doxorubicin) was 7.7% (inactive). Also, the figures for the inhibition in assay [7] and in assay [8] were -0.9% (inactive) and 3% (inactive), respectively.

For `COc1cccc(Cn2c(Oc3ccccc3)nc3c2c(=O)n(C)c(=O)n3C)c1`, the viability was 100% in assay [1]; 100% (inactive) in assay [3]; 72.7% (inactive) in assay [4]; 83.8% (inactive) in assay [5]; 80.5% in assay [6] (setting [9]); 83.8% in assay [6] (setting [10]). Besides, the Her2 level in assay [2] is 104% (inactive). Further, in assay [6] (H69AR cells + 2 uM doxorubicin), the differential viability (reversal) was 3.32% (inactive). The inhibition in assay [7] is -0.13% (inactive); in assay [8] it was 6.07% (inactive).

Regarding `O=C(Cn1c(SCC(=O)N2CCCc3ccccc32)nc2ccccc21)N1CCCC1`, the viability in assay [1] is 94%; in assay [3], 94% (inactive); in assay [4] it was 104% (inactive); in assay [5], 98.3% (inactive); in assay [6] (setting [9]), 93.6%; in assay [6] (setting [10]), 98.3%. For the same compound, the Her2 level in assay [2] is 96% (inactive). Also, the differential viability (reversal) in assay [6] (H69AR cells + 2 uM doxorubicin) is 4.66% (inactive). Also, the inhibition is -6.05% (inactive) in assay [7] and -2.38% (inactive) in assay [8].

For the compound `Cc1cccc(NC(=O)c2cc3n(n2)C(C(F)(F)F)CC(c2ccc4c(c2)OCO4)N3)c1` (stereo not given), the viability was 113% in assay [1]; 113% (inactive) in assay [3]; 56.9% (inactive) in assay [4]; 73.9% (inactive) in assay [5]; 80.2% in assay [6] (setting [9]); 73.9% in assay [6] (setting [10]). The Her2 level in assay [2] is 68.5% (inactive). Further, in assay [6] (H69AR cells + 2 uM doxorubicin), the differential viability (reversal) is -6.35% (inactive). Moreover, the results for the inhibition in assay [7] and in assay [8] were -0.53% (inactive) and 1.61% (inactive), respectively.

Turning to `CC(C(=O)N1CCOCC1)N1c2cccc3cccc(c23)S1(=O)=O` (stereo not given), the viability is 101% in assay [1]; 101% (inactive) in assay [3]; 100% (inactive) in assay [4]; 93.5% (inactive) in assay [5]; 92.6% in assay [6] (setting [9]); 93.5% in assay [6] (setting [10]). The Her2 level in assay [2] was 91.5% (inactive). Moreover, the differential viability (reversal) in assay [6] (H69AR cells + 2 uM doxorubicin) is 0.905% (inactive). Also, the inhibition in assay [7] was -2.76% (inactive); in assay [8], 5.57% (inactive).

As to `CC(C)(C)n1nnnc1CN1CCN(C2CCCC2)CC1`, the viability is 84% in assay [1]; 84% (inactive) in assay [3]; 101% (inactive) in assay [4]; 104% (inactive) in assay [5]; 101% in assay [6] (setting [9]); 104% in assay [6] (setting [10]). Besides, the Her2 level in assay [2] is 84% (inactive). Further, the differential viability (reversal) in assay [6] (H69AR cells + 2 uM doxorubicin) was 3.04% (inactive). Further, the inhibition is -7.7% (inactive) in assay [7] and -2.3% (inactive) in assay [8].

Take `CC1(C)CNC(=O)c2sc(N3CCOCC3)nc2C1`: the viability in assay [1] was 114%; in assay [3], 114% (inactive); in assay [4] it was 67.9% (inactive); in assay [5], 77.3% (inactive); in assay [6] (setting [9]), 82%; in assay [6] (setting [10]) it was 77.3%. Further, the Her2 level in assay [2] is 87% (inactive). Moreover, the differential viability (reversal) in assay [6] (H69AR cells + 2 uM doxorubicin) was -4.71% (inactive). Besides, the inhibition in assay [7] is -3.82% (inactive); in assay [8], 1.27% (inactive).

For orientation: viability means a read-out of living cells in per cent, often relative to untreated cells. As usually defined, the inhibition is the drop in the measured response relative to a control, in per cent.

(Values after PubChem BioAssay.)
